Article PMC8928501 (ACS Omega, 2022)

Biological target: human transferrin (Tf) (Homo sapiens, UniProt P02787)
Test: isothermal titration calorimetry
Format: binding
How it was run: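 Human transferrin in the sample cell, stated as 25 μM in one place and 20 μM in another; dialyzed and degassed before loading. Test compound at 200 μM in the syringe, added by automated titration after an initial dummy injection. Binding isotherm fitted to a two-site model to obtain the thermodynamic parameters.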

human transferrin (Tf), sequence (P02787 20-698): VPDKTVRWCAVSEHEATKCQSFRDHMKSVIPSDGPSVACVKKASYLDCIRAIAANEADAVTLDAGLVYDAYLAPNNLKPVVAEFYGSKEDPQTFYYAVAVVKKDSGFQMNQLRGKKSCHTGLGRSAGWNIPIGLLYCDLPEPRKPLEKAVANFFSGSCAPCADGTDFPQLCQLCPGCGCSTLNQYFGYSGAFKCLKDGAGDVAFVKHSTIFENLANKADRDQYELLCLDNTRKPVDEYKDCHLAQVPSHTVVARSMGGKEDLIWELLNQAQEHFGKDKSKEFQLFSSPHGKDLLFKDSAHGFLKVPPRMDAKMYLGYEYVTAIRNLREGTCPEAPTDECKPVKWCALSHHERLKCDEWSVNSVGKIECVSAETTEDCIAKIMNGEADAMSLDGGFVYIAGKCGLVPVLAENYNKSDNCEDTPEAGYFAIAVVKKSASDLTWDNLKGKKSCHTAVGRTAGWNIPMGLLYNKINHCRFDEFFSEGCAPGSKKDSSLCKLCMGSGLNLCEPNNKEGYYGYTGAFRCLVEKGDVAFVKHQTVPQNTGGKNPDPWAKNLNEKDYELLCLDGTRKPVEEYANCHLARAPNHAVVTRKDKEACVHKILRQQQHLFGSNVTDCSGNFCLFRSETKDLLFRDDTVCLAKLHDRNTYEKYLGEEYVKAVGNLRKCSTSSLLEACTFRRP

## CNCCC(Oc1ccc(C(F)(F)F)cc1)c1ccccc1 (stereo not shown) [Fluoxetine]
  Kd: 6.9 µM
